Screening data: PubChem BioAssay, Broad Institute
Most compounds without a hit are left out; they make up all but 2.6% or so of the library.
DENV2 CPE – DENV2-induced cell death inhibition; DENV2-infected cells, cytopathic effect rescue, plate reader; CPE inhibition, % at 9.99 µM; 1.7% of 350,000 active; in the data active = CPE inhibition above about 20%, passing the limit was not always enough; tested in BHK-21 cells;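 note: 0% = median of neutral control wells and 100% = median of positive control wells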
F508del corr – correctors of CFTR F508del function in bronchial epithelial cells | 0.36% of 350,000 active | activity (quench increase), % at 7.58 µM | CFBE cells, YFP halide quenching; stimulated with forskolin plus potentiator P3; % fluorescence drop versus neutral controls | AID 720511;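 active = mean added fluorescence quench of at least 8% versus neutral control, with both replicates also reaching 8%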;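 note: cells transiently co-express mutant CFTR-F508del with the halide-sensitive YFP; corrector assay measuring rescue of mutant channel to the surface after 24 h compound exposure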
E-selectin induc – E-selectin induction on HUVECs. AID 686992. activation, % at 7.58 µM. HUVEC E-selectin immunofluorescence imaging; normalized: neutral wells 0, TNF-alpha wells 100. 0.37% of 260,000 active. P16581;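 active = mean E-selectin-positive cell signal at least 10% of the positive control, reached in at least 60% of replicates, without over 20% cell loss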
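Read-out: % PE-positive cells | Test system: HUVEC | Doses: One compound dose added by pin transfer | Buffer or medium: EGM-2 over gelatin coat | Signal: Immunofluorescence imaging | Benchmarks: TNF-alpha, DMSO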
INS-1E GSIS act – primary screen for activators of insulin secretion dependent on glucose, INS-1E cells, GLuc reporter luminescence; INS-1E GLuc reporter insulin secretion, 2-3 h; activation, % at 16.6 µM; 0.61% of 370,000 active; AID 743287;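 active = lowest replicate activation of at least 40%, so every replicate reaches that level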;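 note: 0% = median of neutral control wells and 100% = median of IBMX positive control wells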
miR-122 sensor – blocks miR-122 activity in Huh7 sensor cells. Huh7 miR-122 Renilla luciferase sensor, 48 h; neutral wells = 0, positive control = 100. activation (reporter increase), % at 12.5 µM. 0.3% of 340,000 active;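 active = mean replicate activation score at least 90 and every replicate individually at or above 90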;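 note: higher luciferase means less miR-122 activity so hits act as miR-122 inhibitors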
ERAP1 HTS inh – ERAP1 (human) enzyme inhibition; Q9NZ08; recombinant ERAP1, Leu-AMC fluorescence, 60 min; inhibition, % at 10.7 µM; 0.15% of 340,000 active; AID 652197;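 active = mean replicate inhibition of at least 30%, or all replicates individually reaching that 30% level; inactive = mean below 30% and not every replicate reaching it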;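 note: 0% = neutral control wells and 100% = L-leucinethiol positive control wells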
Target sequence (Q9NZ08 whole entry, looked up): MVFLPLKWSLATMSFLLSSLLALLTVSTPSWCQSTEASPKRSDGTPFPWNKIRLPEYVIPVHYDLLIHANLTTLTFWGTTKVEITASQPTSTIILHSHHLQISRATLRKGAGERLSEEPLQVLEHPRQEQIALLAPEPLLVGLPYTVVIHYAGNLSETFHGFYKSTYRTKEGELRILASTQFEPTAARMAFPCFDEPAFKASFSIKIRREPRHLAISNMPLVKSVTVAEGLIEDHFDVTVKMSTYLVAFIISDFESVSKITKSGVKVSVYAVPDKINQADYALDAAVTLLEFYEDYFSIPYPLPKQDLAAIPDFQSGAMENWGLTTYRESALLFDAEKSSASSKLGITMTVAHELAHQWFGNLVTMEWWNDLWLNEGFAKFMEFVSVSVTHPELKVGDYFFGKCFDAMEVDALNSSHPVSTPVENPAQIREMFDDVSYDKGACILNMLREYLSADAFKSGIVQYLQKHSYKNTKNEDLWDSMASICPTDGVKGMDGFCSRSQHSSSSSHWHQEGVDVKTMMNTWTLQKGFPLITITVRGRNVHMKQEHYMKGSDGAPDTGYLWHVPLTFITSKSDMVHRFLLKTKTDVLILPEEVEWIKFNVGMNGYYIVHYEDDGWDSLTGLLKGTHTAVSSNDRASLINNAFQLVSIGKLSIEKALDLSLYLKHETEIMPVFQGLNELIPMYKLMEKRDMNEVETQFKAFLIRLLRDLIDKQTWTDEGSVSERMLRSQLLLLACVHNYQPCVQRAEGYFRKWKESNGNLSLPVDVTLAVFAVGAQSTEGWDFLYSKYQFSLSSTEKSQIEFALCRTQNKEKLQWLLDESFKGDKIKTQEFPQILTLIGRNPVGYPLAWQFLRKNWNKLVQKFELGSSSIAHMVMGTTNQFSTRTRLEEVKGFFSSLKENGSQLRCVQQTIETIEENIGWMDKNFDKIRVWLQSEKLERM
* = called active by the depositor; . = not tested or not shown; [ ] = dose if it differs, or a comment.

SMILES | DENV2 CPE | F508del corr | E-selectin induc | INS-1E GSIS act | miR-122 sensor | ERAP1 HTS inh
COC(=O)[C@H]1[C@H](CO)[C@H]2Cn3c(ccc(-c4ccccc4F)c3=O)[C@@H]1N2 | -0.7 | . | -0.3 | 14.7 | . | 0.5
CC1CCC(C(C)C)C(OC(=O)Cn2c(COc3ccccc3)[n+](C)c3ccccc32)C1 (configuration not stated) | -1.5 | 1.3 | -0.3 | 153.7* | -1.2 | 9.5
COc1ccc(NP(=O)(Oc2ccc(Cl)cc2)Oc2ccc(Cl)cc2)cc1OC | 13.1 | -2.2 | . | -21.1 | 136.5* | 2.2
Cc1ccc(OP(=O)(Nc2cccc(C)c2)Oc2ccc(C)cc2)cc1 | 10.6 | -1.6 | 0.2 | -19.2 | 187.1* | -1.0
CC(C)(C)c1o[nH]c(=O)c1CC(N)C(=O)O (configuration not stated) | 10.9 | -2.3 | 0.0 | 4.4 | 1.3 | 0.3
CC(C)NC(=O)N1C[C@@H]2C(c3ccc(Br)cc3)[C@H](C1)N2CC1CC1 (some centres not stated) | . | . | . | -8.1 | . | .
COC(=O)[C@H]1[C@H](CO)[C@H]2Cn3c(ccc(C4=CCCC4)c3=O)[C@@H]1N2CC1CCCC1 | 14.7 | -0.3 | 0.6 | 5.3 | . | 1.2
Cc1ccc(N)c(N)c1 | -9.7 | 2.1 | . | -6.9 | -1.3 | -3.8
CC1(C)OC(c2ccccc2)=C/C(=C/C=C2C(=O)NC(=O)NC2=O)O1 | 2.8 | 14.0* | 2.4 | 4.2 | . | 2.2
CN1CCN(c2ccc([N+](=O)[O-])c3no[n+]([O-])c23)CC1 | -2.2 | 18.3* | 1.1 | -65.9 | -35.1 | 3.2
COc1nc(NC(C)C)nc(NC(C)C)n1 | . | . | . | 68.8* | . | .
Cc1ccc(N)cc1N | 66.0* | -2.2 | . | 16.8 | -3.9 | -1.2
O=C1NC(=O)N(c2ccc3c(c2)OCO3)C(=O)/C1=C/c1ccc(N2CCCC2)o1 | 77.4* | -0.8 | . | -10.4 | . | 9.3
COc1ccc(CC(=O)N(CCN(C)C)CC2CCCN(Cc3ccccc3F)C2)cc1 (configuration not stated) | 26.6* | 0.4 | -1.1 | -5.4 | -7.9 | -2.8
NC(C(=O)O)c1cc(=O)[nH]o1 (configuration not stated) | 2.5 | 0.5 | 84.2* | 6.4 | -3.1 | -1.8
COC(=O)[C@H]1[C@H](CO)[C@H]2Cn3c(ccc(/C=C/c4ccccc4)c3=O)[C@@H]1N2C(=O)C1CC1 | -11.1 | . | 0.3 | 11.1 | . | 0.0
C/C=C/c1ccc(C2[C@@H]3CN(C(=O)c4cnccn4)C[C@H]2N3)cc1 (some centres not stated) | -1.5 | -1.5 | 0.0 | -0.6 | . | -0.9
COc1cc2c(c(OC)c1OC)-c1ccc(O)c(=O)cc1C(NC(C)=O)CC2 (configuration not stated) | -11.1 | -2.1 | 0.2 | -3.0 | 96.8* | 1.6
O=C1NC(=O)C(CCc2ccncc2)(Cc2cccc(Cl)c2Cl)C(=O)N1c1ccc(Br)cc1 (configuration not stated) | . | . | 2.1 | -10.3 | 491.1* | .
O=C(O)[C@H]1[C@H](CO)[C@H]2Cn3c(ccc(-c4ccc(F)cc4)c3=O)[C@@H]1N2CC1CCCC1 | -5.5 | -2.8 | -0.1 | -6.1 | . | 1.3
COc1ccc2c(c1)C(NC(C)=O)CCc1cc(OC)c(OC)c(OC)c1-2 (configuration not stated) | -3.3 | -5.2 | 2.9 | -21.6 | 74.6 | 3.2
O=P(NC(c1ccccc1)c1ccccc1)(Oc1ccccc1)Oc1ccccc1 | . | . | . | 40.3* | 5.4 | .
COC(=O)[C@@H]1[C@@H](CO)[C@@H]2Cn3c(ccc(-c4ccccc4F)c3=O)[C@H]1N2 | 1.2 | . | -0.4 | 5.0 | . | -3.0
C=Cc1cc(OC)c2c(c1)c(=O)oc1c2cc(OC)c2c(O)ccc(C3OC(C)C(O)C(C)(O)C3O)c21 (configuration not stated) | -6.0 | 17.7* | -0.2 | . | -8.3 | 2.2
COC(=O)[C@@H]1[C@@H](CO)[C@@H]2Cn3c(ccc(-c4ccccc4F)c3=O)[C@H]1N2C(=O)C1CCC1 | 1.9 | 3.6 | -0.3 | 0.7 | 4.4[16.7 µM] | -1.9
SMILES | DENV2 CPE | F508del corr | E-selectin induc | INS-1E GSIS act | miR-122 sensor | ERAP1 HTS inh
CNC(=O)OCc1n(C)cc[n+]1C | 3.1 | . | 3.0 | 2.0 | . | 83.7*
CCCC[N+]12CCC(CC1)C(C(O)(c1ccccc1)c1ccccc1)C2 (configuration not stated) | -4.9 | -1.8 | 53.4* | -3.6 | . | .
O=P(Oc1ccc(Cl)cc1)(N1CC1)N1CC1 | -6.7 | -3.3 | 0.0 | . | -4.0 | 2.9
CCc1ccc(N2C(=O)NC(=O)C(CCc3ccncc3)(CCc3ccncc3)C2=O)cc1 | . | . | . | 29.2 | . | .
C[C@H]1CC[C@@H]2[C@@H](C)[C@H]3[C@H](C[C@H]4[C@@H]5CC=C6C[C@@H](O[C@@H]7O[C@H](CO)[C@H](O)[C@H](O[C@@H]8O[C@H](CO)[C@@H](O)[C@H](O)[C@H]8O)[C@H]7O[C@@H]7O[C@@H](C)[C@H](O)[C@@H](O)[C@H]7O)CC[C@]6(C)[C@H]5CC[C@]34C)N2C1 | -1.7 | -2.2 | . | 49.5* | 0.3 | -30.2
CCC(=NCCN1CCOCC1)c1c(O)n(C2CCCCC2)c(=O)[nH]c1=O | -0.6 | -3.1 | 30.2* | 6.9 | . | 4.5
O=C1CC(=O)N(Cc2ccccc2)C(=S)N1 | 23.4* | 0.1 | 0.0 | -25.6 | -3.9 | 1.7
COC(=O)[C@@H]1[C@@H](CO)[C@@H]2Cn3c(ccc(-c4ccc(F)cc4)c3=O)[C@H]1N2Cc1ccccc1 | -6.4 | 2.3 | -0.3 | -6.6 | -1.5[16.7 µM] | 6.0
O=c1cc(C2CCNCC2)[nH][nH]1 | . | . | . | . | 155.7* | .
O=C(Cc1ccccn1)N1CCCCN2[C@H](C1)[C@@H](c1ccc(-c3ccccc3F)cc1)[C@@H]2CO | -11.5 | 0.8 | -0.3 | 13.3 | -3.1[16.7 µM] | 0.3
C[C@]1(O)CC[C@H]2[C@@H]3CCC4=CC(=O)CC[C@]4(C)[C@@]3(F)[C@@H](O)C[C@@]21C | -18.6 | 1.6 | . | 80.4* | -2.5 | -7.1
CCC(=NCCCN(CC)CC)c1c(O)n(C2CCCCC2)c(=O)[nH]c1=O | . | . | . | . | -4.3 | .
O=P(Oc1ccc(-c2ccccc2)cc1)(N1CC1)N1CC1 | -1.1 | 9.9* | -0.2 | . | -4.0 | 0.4
CCOc1ccc(N2C(=O)NC(=O)/C(=C\c3ccc(N4CCCCC4)o3)C2=O)cc1 | . | . | . | 5.1 | 1.0 | .
COc1ccc(CN2CCN(Cc3ccccc3F)CC2)cc1 | 3.2 | 3.4 | -0.1 | 43.5* | -5.7 | -2.6
COC(=O)[C@@H]1[C@@H](CO)[C@@H]2Cn3c(ccc(-c4cccnc4)c3=O)[C@H]1N2S(=O)(=O)c1ccccc1F | 10.8 | 0.5 | -0.4 | 6.7 | -1.0[16.7 µM] | -1.5
O=C(O)[C@@H]1[C@@H](CO)[C@@H]2Cn3c(ccc(-c4ccncc4)c3=O)[C@H]1N2C(=O)C1CC1 | . | . | 0.0 | 3.6 | . | .
